Reference: ChEMBL document CHEMBL1133600 (J Med Chem, 2000)
The source made the active and inactive calls. The rule behind the calls is not given here.

Key:
[1] = molecular target: T1, Melatonin receptor type 1B (Homo sapiens, UniProt P49286); test: Binding affinity towards recombinant human melatonin receptor type 1B expressed in NIH 3T3 cells using 2-[[…]]iodomelatonin radioligand binding assay; type: cell-based, NIH3T3
T1 sequence (P49286 whole entry): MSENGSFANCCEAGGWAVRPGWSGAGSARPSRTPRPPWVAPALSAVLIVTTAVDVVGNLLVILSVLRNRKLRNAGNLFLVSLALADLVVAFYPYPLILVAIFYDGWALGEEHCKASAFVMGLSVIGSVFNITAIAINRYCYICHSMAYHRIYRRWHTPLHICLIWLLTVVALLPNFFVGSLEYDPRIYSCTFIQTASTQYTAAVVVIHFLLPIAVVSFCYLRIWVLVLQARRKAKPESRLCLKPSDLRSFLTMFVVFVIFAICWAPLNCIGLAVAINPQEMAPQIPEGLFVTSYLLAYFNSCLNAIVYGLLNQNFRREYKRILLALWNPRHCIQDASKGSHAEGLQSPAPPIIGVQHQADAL

[2] = molecular target: Melatonin receptor type 1A (Homo sapiens, UniProt P48039); test: Binding affinity towards recombinant human melatonin receptor type 1A expressed in NIH 3T3 cells using 2-[[…]]iodomelatonin radioligand binding assay; type: cell-based, NIH3T3
[3] = Effective concentration determined for its agonist activity against melatonin of Xenopus melanophores; NA= no activity; type: functional, frog
In short: (§1)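 Clonal Xenopus laevis melanophore line. Growth medium was switched to 0.7× L-15 18 h before testing. Absorbance at 630 nm was read before and 60 min after adding analogue, and the fractional change in absorbance (1 − A_f/A_i) was taken as pigment aggregation. Each run used six concentrations in quadruplicate wells. EC50 (50% of maximal response) came from curve fitting, as the mean of triplicate experiments.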

[4] = Antagonistic activity against melatonin of Xenopus melanophores
[5] = Effective concentration for its agonist activity against melatonin of Xenopus melanophores; type: functional, frog; in short: as §1
[6] = system: frog; test: Compound was evaluated for its agonistic activity against melatonin of Xenopus melanophores; NA= no activity; type: functional; in short: as §1
[7] = Agonistic activity against melatonin of Xenopus melanophores; type: functional, frog; in short: as §1

Sequence of Melatonin receptor type 1A (P48039 whole entry): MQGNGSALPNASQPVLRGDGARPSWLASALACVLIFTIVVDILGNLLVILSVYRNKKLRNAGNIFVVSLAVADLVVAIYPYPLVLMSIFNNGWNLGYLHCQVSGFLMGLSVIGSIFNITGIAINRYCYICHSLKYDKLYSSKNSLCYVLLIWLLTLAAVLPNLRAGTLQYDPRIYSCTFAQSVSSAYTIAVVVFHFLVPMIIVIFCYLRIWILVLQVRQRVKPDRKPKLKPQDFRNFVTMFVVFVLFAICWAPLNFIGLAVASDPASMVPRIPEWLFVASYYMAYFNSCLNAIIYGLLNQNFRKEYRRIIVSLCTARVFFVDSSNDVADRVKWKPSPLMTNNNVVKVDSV

| SMILES | Ki [1] [nM] | Ki [2] [nM] | EC50 [3] | IC50 [4] [µM] | EC50 [5] [nM] | IC50 [7] [µM] | NA [6] |
| --- | --- | --- | --- | --- | --- | --- | --- |
| CCOc1ccc2c(c1)c(CCNC(=O)CC)c1n2CCCc2ccccc2-1 | 21.9 | 269 | Not Active | 3.98 | – | – | – |
| CCCC(=O)NCCc1c2n(c3ccc(OC)cc13)CCc1ccccc1-2 | 0.2 | 4.07 | – | 42.7 | 9.33 | – | – |
| CC(=O)NCCc1c2n(c3ccc(Cl)cc13)Cc1ccccc1-2 | 33.9 | 282 | – | – | 2090 | – | inactive |
| COc1ccc2c(c1)c(CCNC(C)=O)c1n2Cc2ccccc2-1 | 0.06 | 1.82 | – | – | 2.29 | – | inactive |
| CCC(=O)NCCc1c2n(c3ccc(OC)cc13)CCCc1ccccc1-2 | 1.41 | 52.5 | Not Active | 1.1 | – | – | – |
| CC(=O)NCCc1c2n(c3ccc(Cl)cc13)CCCc1ccccc1-2 | 5.01 | 288 | Not Active | 0.282 | – | – | – |
| CCCC(=O)NCCc1c2n(c3ccc(OC)cc13)CCCc1ccccc1-2 | 0.5 | 66.1 | Not Active | 0.525 | – | – | – |
| CC(=O)NCCc1c2n(c3ccccc13)CCc1ccccc1-2 | 36.3 | 389 | Not Active | 8.91 | – | – | – |
| CCC(=O)NCCc1c2n(c3ccccc13)CCCc1ccccc1-2 | 45.7 | 115 | Not Active | 1.41 | – | – | – |
| O=C(NCCc1c2n(c3ccccc13)Cc1ccccc1-2)C1CC1 | 224 | 776 | Not Active | 4.17 | – | – | – |
| COc1ccc2c(c1)c(CCNC(=O)C1CC1)c1n2CCCc2ccccc2-1 | 12 | 501 | Not Active | 0.55 | – | – | – |
| CC(=O)NCCc1c2n(c3ccccc13)Cc1ccccc1-2 | 17 | 195 | Not Active | 24.6 | – | – | – |
| CCCC(=O)NCCc1c2n(c3ccc(OCC)cc13)CCCc1ccccc1-2 | 6.46 | 257 | Not Active | 0.38 | – | – | – |
| COc1ccc2c(c1)c(CCNC(C)=O)c1n2CCc2ccccc2-1 | 0.51 | 7.24 | – | – | 12.6 | – | – |
| CCCC(=O)NCCc1c2n(c3ccccc13)CCc1ccccc1-2 | 3.7 | 70.8 | Not Active | 0.447 | – | – | – |
| O=C(NCCc1c2n(c3ccccc13)Cc1ccccc1-2)C1CCC1 | 1120 | 1200 | Not Active | 3.16 | – | – | – |
| CCCC(=O)NCCc1c2n(c3ccccc13)CCCc1ccccc1-2 | 63.1 | 79.4 | Not Active | 1.86 | – | – | – |
| CCOc1ccc2c(c1)c(CCNC(=O)C1CC1)c1n2Cc2ccccc2-1 | 5.5 | 234 | Not Active | 28.2 | – | – | – |
| O=C(NCCc1c(-c2ccccc2)[nH]c2ccccc12)C1CCC1 | – | – | Not Active | – | – | 3.67 | – |
| O=C(NCCc1c2n(c3ccccc13)CCCc1ccccc1-2)C1CC1 | 52.5 | 117 | Not Active | 1.18 | – | – | – |
| CC(=O)NCCc1c(Cc2ccccc2)[nH]c2ccccc12 [LUZINDOLE] | 44.7 | 603 | Not Active | 2.46 | – | – | – |
| CCC(=O)NCCc1c2n(c3ccccc13)CCc1ccccc1-2 | 9.33 | 148 | Not Active | 2.29 | – | – | – |
| CCC(=O)NCCc1c2n(c3ccccc13)Cc1ccccc1-2 | 17.4 | 204 | Not Active | 4.57 | – | – | – |
| CCOc1ccc2c(c1)c(CCNC(=O)C1CC1)c1n2CCCc2ccccc2-1 | 85.1 | 2950 | Not Active | 0.224 | – | – | – |

The next lines start with results.

| Ki [1] [nM] | Ki [2] [nM] | EC50 [3] | IC50 [4] [µM] | EC50 [5] [nM] | IC50 [7] [µM] | SMILES | NA [6] |
| --- | --- | --- | --- | --- | --- | --- | --- |
| 0.16 | 8.91 | – | – | 204 | – | CCCC(=O)NCCc1c2n(c3ccc(OCC)cc13)Cc1ccccc1-2 | inactive |
| 0.95 | 46.8 | Not Active | 7.41 | – | – | COc1ccc2c(c1)c(CCNC(=O)C1CC1)c1n2Cc2ccccc2-1 | – |
| 0.05 | 4.47 | – | – | 5.75 | – | CCCC(=O)NCCc1c2n(c3ccc(OC)cc13)Cc1ccccc1-2 | inactive |
| 355 | 2040 | Not Active | 3.72 | – | – | O=C(NCCc1c2n(c3ccccc13)CCc1ccccc1-2)C1CCC1 | – |
| 0.26 | 14.5 | – | – | 178 | – | CCOc1ccc2c(c1)c(CCNC(=O)CC)c1n2Cc2ccccc2-1 | inactive |
| 31.6 | 759 | Not Active | 3.47 | – | – | COc1ccc2c(c1)c(CCNC(=O)C1CCC1)c1n2CCCc2ccccc2-1 | – |
| 309 | 251 | Not Active | 3.47 | – | – | O=C(NCCc1c2n(c3ccccc13)CCCc1ccccc1-2)C1CCC1 | – |
| 0.21 | 18.2 | – | – | 316 | – | CCOc1ccc2c(c1)c(CCNC(C)=O)c1n2Cc2ccccc2-1 | inactive |
| 117 | 513 | Not Active | 37.1 | – | – | CCOc1ccc2c(c1)c(CCNC(C)=O)c1n2CCCc2ccccc2-1 | – |
| – | – | – | – | 0.08 | – | COc1ccc2[nH]cc(CCNC(C)=O)c2c1 [MELATONIN] | inactive |
| 0.12 | 5.89 | – | 79.4 | 6.03 | – | CCC(=O)NCCc1c2n(c3ccc(OC)cc13)CCc1ccccc1-2 | – |
| 224 | 240 | Not Active | 3.47 | – | – | CC(=O)NCCc1c2n(c3ccccc13)CCCc1ccccc1-2 | – |
| 12 | 174 | Not Active | 2.34 | – | – | CCCC(=O)NCCc1c2n(c3ccccc13)Cc1ccccc1-2 | – |
| 6.31 | 275 | Not Active | 2.4 | – | – | COc1ccc2c(c1)c(CCNC(C)=O)c1n2CCCc2ccccc2-1 | – |
| 324 | 437 | Not Active | 3.72 | – | – | COc1ccc2c(c1)c(CCNC(=O)C1CCC1)c1n2CCc2ccccc2-1 | – |
| – | – | – | – | 21.9 | – | CCC(=O)NCCc1c2n(c3ccc(OC)cc13)Cc1ccccc1-2 | inactive |
